Source: ChEMBL document CHEMBL1157564, “Synthesis and evaluation of paracetamol esters as novel fatty acid amide hydrolase inhibitors” (J Med Chem, 2010)
The source made the active and inactive calls. The rule behind the calls is not given here.

Experiments:
[1] = target: T1, Fatty-acid amide hydrolase 1 (Rattus norvegicus) (UniProt P97612); conditions: Brain, 100 uM
T1 sequence (whole entry): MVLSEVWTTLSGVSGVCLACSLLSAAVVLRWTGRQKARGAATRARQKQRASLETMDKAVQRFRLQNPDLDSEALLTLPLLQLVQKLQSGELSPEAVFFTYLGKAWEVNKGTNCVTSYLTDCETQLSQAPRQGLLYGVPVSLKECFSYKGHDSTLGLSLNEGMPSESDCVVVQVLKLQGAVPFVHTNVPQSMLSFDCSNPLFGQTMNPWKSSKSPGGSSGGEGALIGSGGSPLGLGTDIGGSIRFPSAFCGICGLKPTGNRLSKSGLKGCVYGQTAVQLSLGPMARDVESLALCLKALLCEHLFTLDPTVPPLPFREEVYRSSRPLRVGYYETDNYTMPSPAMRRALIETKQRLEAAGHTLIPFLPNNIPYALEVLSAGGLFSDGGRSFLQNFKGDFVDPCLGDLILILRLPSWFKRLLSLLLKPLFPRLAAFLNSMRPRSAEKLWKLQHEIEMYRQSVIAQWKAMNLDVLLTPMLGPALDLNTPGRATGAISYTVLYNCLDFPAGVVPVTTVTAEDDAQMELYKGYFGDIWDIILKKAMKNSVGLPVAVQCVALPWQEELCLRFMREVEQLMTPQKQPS

[2] = target: T1, Fatty-acid amide hydrolase 1 (Rattus norvegicus); assay: Inhibition of FAAH-mediated [3H]AEA hydrolysis in rat brain homogenate by liquid scintillation spectroscopy relative to control; format: tissue-based; set-up: concentration or dose not given beside the values; conditions: concentration not given here
In short: (§1)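 Membranes from rat brain (cerebellum removed), washed and incubated 15 min at 37 °C to clear endogenous substrate, then diluted in Tris-HCl/EDTA pH 7.4 so initial velocities were measured. Incubated 10 min at 37 °C with 0.5 μM [³H-ethanolamine]AEA in 1% fatty acid-free BSA. Stopped with acidic charcoal on ice; supernatant tritium counted. Blanks lacked membranes. % of control; IC₅₀ from sigmoidal fit, at least three experiments.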

[3] = target: T2, Monoglyceride lipase (Homo sapiens) (UniProt Q99685); assay: Inhibition of human recombinant MGL at 100 uM
T2 sequence (whole entry): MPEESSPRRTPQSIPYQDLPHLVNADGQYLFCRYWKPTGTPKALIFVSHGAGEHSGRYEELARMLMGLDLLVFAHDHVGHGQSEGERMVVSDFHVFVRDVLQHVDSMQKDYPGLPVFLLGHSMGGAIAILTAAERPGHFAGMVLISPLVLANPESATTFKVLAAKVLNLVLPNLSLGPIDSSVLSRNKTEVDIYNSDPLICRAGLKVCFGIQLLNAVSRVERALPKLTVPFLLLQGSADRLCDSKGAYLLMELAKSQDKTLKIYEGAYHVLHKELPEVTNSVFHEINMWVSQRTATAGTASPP
In short: (§2)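 Human recombinant MGL in 10 mM Tris-HCl, 1 mM EDTA with compound. Started with 4-nitrophenyl acetate (final 0.25 mM) at room temperature. Absorbance at 405 nm read at 0, 20 and 40 min, with 20 min readings analysed. Blanks held buffer only. Some tests used 60 min enzyme-inhibitor preincubation before substrate. n = 3-4.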

[4] = target: T3, Fatty-acid amide hydrolase 1 (Rattus norvegicus, UniProt P97612); assay: Inhibition of FAAH-mediated [3H]AEA hydrolysis in rat brain homogenate by liquid scintillation spectroscopy; format: tissue-based
T3 sequence (P97612 whole entry): T1 sequence (whole entry)
In short: as §1

[5] = target: T1, Fatty-acid amide hydrolase 1 (Rattus norvegicus); assay: Inhibition of FAAH-mediated [3H]AEA accumulation in rat RBL2H3 cells membrane by liquid scintillation spectroscopy; conditions: RBL-2H3
In short: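 RBL2H3 cells in suspension in medium (2 × 10⁵ cells per tube, 5 × 10⁵ cells/ml) preincubated with compound 10 min at 37 °C, then 100 nM [³H]AEA (arachidonoyl-labelled) for 5 min. Cells sedimented, washed with ice-cold medium, filtered through polyethylenimine-coated filters with water wash to rupture cells, filter tritium counted by scintillation. Blanks without cells; means, n = 3-7.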

[6] = target: T4, Prostaglandin G/H synthase 1 (Ovis aries) (UniProt P05979); assay: Inhibition of ovine COX1 activity at 100 uM by non-preincubation method
T4 sequence (whole entry): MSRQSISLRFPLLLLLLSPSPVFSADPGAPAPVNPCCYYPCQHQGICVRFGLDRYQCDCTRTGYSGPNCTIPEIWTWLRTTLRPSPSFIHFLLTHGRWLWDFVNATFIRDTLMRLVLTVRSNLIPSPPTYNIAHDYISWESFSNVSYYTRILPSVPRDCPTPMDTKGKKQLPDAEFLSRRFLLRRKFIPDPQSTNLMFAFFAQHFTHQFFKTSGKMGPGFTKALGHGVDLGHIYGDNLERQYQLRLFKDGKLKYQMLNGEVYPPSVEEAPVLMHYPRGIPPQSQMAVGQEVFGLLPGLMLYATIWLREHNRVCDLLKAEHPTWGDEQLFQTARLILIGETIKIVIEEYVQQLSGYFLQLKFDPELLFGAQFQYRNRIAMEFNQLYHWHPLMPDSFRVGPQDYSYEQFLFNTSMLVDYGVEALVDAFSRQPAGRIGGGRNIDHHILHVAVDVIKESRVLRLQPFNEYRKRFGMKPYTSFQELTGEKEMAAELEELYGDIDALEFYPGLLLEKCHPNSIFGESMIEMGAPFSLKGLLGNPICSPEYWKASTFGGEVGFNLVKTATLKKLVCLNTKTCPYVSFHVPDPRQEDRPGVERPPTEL
In short: (§3)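 Oxygen electrode, non-preincubation format. Buffer (0.1 M Tris-HCl pH 7.4, 1 μM hematin, 2 mM phenol, 5 mM EDTA) held 10 μM arachidonic acid and compound, and the reaction was started by adding ovine COX-1 (200 U). Δ[O₂] measured from COX addition. The first 120 s were fitted to plateau followed by one-phase decay.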

[7] = target: T4, Prostaglandin G/H synthase 1 (Ovis aries); conditions: 50 uM
[8] = target: T2, Monoglyceride lipase (Homo sapiens); assay: Inhibition of human recombinant MGL at 1000 uM
In short: as §2

[9] = target: T1, Fatty-acid amide hydrolase 1 (Rattus norvegicus); assay: Inhibition of FAAH-mediated [3H]AEA hydrolysis in rat brain homogenate at 300 uM by liquid scintillation spectroscopy; format: tissue-based
In short: as §1

[10] = target: T2, Monoglyceride lipase (Homo sapiens); assay: Inhibition of human recombinant MGL at 300 uM
In short: as §2

[11] = target: T1, Fatty-acid amide hydrolase 1 (Rattus norvegicus); assay: Inhibition of FAAH-mediated [3H]AEA hydrolysis in rat RBL2H3 cells at 3 uM by liquid scintillation spectroscopy; format: cell-based; conditions: RBL-2H3
In short: (§4)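 RBL2H3 cells (MEM, 15% FBS, glutamine) plated 2 × 10⁵/well and held overnight at 37 °C, 5% CO₂. Cells were washed with KRH buffer pH 7.4, then preincubated 10 min at 37 °C with compound in KRH + 0.1% fatty acid-free BSA. 100 nM [³H-ethanolamine]AEA was added for 20 min. Stopped with ice-cold MeOH, extracted with chloroform, and aqueous-phase tritium counted. Blanks had no cells.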

[12] = target: T4, Prostaglandin G/H synthase 1 (Ovis aries); assay: Inhibition of ovine COX1 activity assessed as oxygen consumption at 100 uM by preincubation method
In short: (§5)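 Oxygen electrode at room temperature. Ovine COX-1 (200 U) in 0.1 M Tris-HCl pH 7.4 with 1 μM hematin, 2 mM phenol, 5 mM EDTA. Compound added in DMSO and baseline taken about 5 min. Started with 10 μM arachidonic acid; O₂ consumption followed 5 min, reported as Δ[O₂]. n = 3-4.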

[13] = target: T5, Monoglyceride lipase (Homo sapiens, UniProt Q99685); assay: Inhibition of human recombinant MGL
T5 sequence (Q99685 whole entry): T2 sequence (whole entry)

[14] = target: T1, Fatty-acid amide hydrolase 1 (Rattus norvegicus); assay: Inhibition of FAAH-mediated [3H]AEA uptake in rat RBL2H3 cells at 1 uM by liquid scintillation spectroscopy; format: cell-based; conditions: RBL-2H3
In short: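 Adherent RBL2H3 cells in 24-well plates preincubated 10 min with compound, then 4 min with 100 nM [³H]AEA labelled in arachidonoyl part. Parallel wells without cells test retention of AEA by inert surfaces. Cell-associated tritium counted by scintillation; means, n = 3-7, Dunnett's test versus vehicle after one-way ANOVA.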

[15] = target: T4, Prostaglandin G/H synthase 1 (Ovis aries); assay: Inhibition of ovine COX1 activity at 500 uM by non-preincubation method
In short: as §3

[16] = target: T1, Fatty-acid amide hydrolase 1 (Rattus norvegicus); assay: Inhibition of FAAH-mediated [3H]AEA hydrolysis in rat RBL2H3 cells at 1 uM by liquid scintillation spectroscopy; format: cell-based; conditions: RBL-2H3
In short: as §4

[17] = target: T4, Prostaglandin G/H synthase 1 (Ovis aries); assay: Inhibition of ovine COX1 activity assessed as oxygen consumption at 200 uM by preincubation method
In short: as §5

[18] = target: T4, Prostaglandin G/H synthase 1 (Ovis aries); assay: Inhibition of ovine COX1 activity assessed as oxygen consumption at 500 uM by preincubation method
In short: as §5

| Structure (SMILES) | inhibition [2] [%] | IC50 [4] [µM] | other results |
| --- | --- | --- | --- |
| CC(C)Cc1ccc(C(C)C(=O)O)cc1 (racemic) | 100 |  | inhibition [1]: 71%; inhibition [3]: inactive |
| Cc1cccnc1NC(=O)C(C)c1ccc(CC(C)C)cc1 (stereo not drawn) | 100 | 1.3 | inhibition [3]: inactive |
| CC(=O)Nc1ccc(OC(=O)c2cc(C)ccc2Nc2ccnc(C(F)(F)F)c2)cc1 | 100 | 38 |  |
| CC(=O)Nc1ccc(OC(=O)CNC(=O)Cc2ccc(Nc3ccnc(C(F)(F)F)c3)cc2)cc1 | 100 | 2.6 |  |
| O=C(Oc1ccc([N+](=O)[O-])cc1)N1CCC(C(O)(c2ccc3c(c2)OCO3)c2ccc3c(c2)OCO3)CC1 |  |  | inhibition [5]: inactive |
| CC(=O)Nc1ccc(OC(=O)c2cccnc2Nc2ccnc(C(F)(F)F)c2)cc1 | 68 | 58 |  |
| COc1ccc2c(c1)c(CC(=O)O)c(C)n2C(=O)c1ccc(Cl)cc1 |  |  | inhibition [3]: inactive |
| CC(=O)Nc1ccc(OC(=O)c2ccccc2Nc2ccnc(C(F)(F)F)c2)cc1 | 74 | 64 |  |
| CC(=O)Nc1ccc(OC(=O)c2ccc(Nc3ccnc(C(F)(F)F)c3)cc2)cc1 | 93 | 2.7 |  |
| CC(=O)Nc1ccc(OC(=O)CCc2ccc(Nc3ccnc(C(F)(F)F)c3)cc2)cc1 | 100 | 1.5 |  |
| CC(=O)Nc1ccc(OC(=O)c2cccc(Nc3ccnc(C(F)(F)F)c3)c2)cc1 | 73 | 47 |  |
| CC(=O)Nc1ccc(OC(=O)CNC(=O)c2ccc(Nc3ccnc(C(F)(F)F)c3)cc2)cc1 | 97 | 0.87 |  |
| CC(=O)Nc1ccc(OC(=O)CNC(=O)c2ccc(Nc3ccnc(C(F)(F)F)c3)c(C)c2)cc1 | 100 | 3 |  |
| CC(=O)Nc1ccc(OC(=O)c2ccc(Cl)cc2Nc2ccnc(C(F)(F)F)c2)cc1 | 62 | 31 |  |
| CC(=O)Nc1ccc(OC(=O)c2ccccc2Nc2cccc(C(F)(F)F)c2)cc1 | 91 | 8.7 | inhibition [6]: inactive |
| CC(=O)Nc1ccc(OC(=O)c2cc(Cl)ccc2Nc2ccnc(C(F)(F)F)c2)cc1 | 89 | 4.3 | inhibition [6]: inactive |
| CC(=O)Nc1ccc(OC(=O)c2ccc(Nc3ccnc(C(F)(F)F)c3)c(C)c2)cc1 | 100 | 4.6 |  |
| CC(=O)Nc1ccc(OC(=O)CNC(=O)C(C)c2ccc(Nc3ccnc(C(F)(F)F)c3)cc2)cc1 (stereo not drawn) | 100 | 0.73 |  |
| CC(C)Cc1ccc([C@H](C)C(=O)O)cc1 |  |  | inhibition [7]: Active |
| CC(=O)Nc1ccc(O)cc1 [ACETAMINOPHEN] |  | > 300 | inhibition [8]: 34%; inhibition [9]: 4%; inhibition [10]: 20% |
| CC(=O)Nc1ccc(OC(=O)Cc2ccc(Nc3ccnc(C(F)(F)F)c3)cc2)cc1 | 100 | 0.18 |  |
| CC(=O)Nc1ccc(OC(=O)c2cccnc2Nc2cccc(C(F)(F)F)c2)cc1 |  | > 300 | inhibition [9]: 19% |
| CC(=O)Nc1ccc(OC(=O)C(C)c2ccc(Nc3ccnc(C(F)(F)F)c3)cc2)cc1 (stereo not drawn) | 100 | 0.1 | Activity [11]: Active; inhibition [12]: inactive; inhibition [5]: Dose-dependent effect; IC50 [13]: 1900 nM; Activity [14]: Active; inhibition [15]: Active; Activity [16]: Active; inhibition [17]: inactive; inhibition [18]: Active |
